Legend:
[1] = test system: K562; experiment: Tested for cytotoxicity against human […] leukemia K562 cell line; format: functional
Summary of the method: (§1)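 Cells were kept in DMEM/RPMI 1640 with 10% fetal calf serum, 2 mM glutamine and antibiotics. They were seeded at 2500–30 000 cells/well according to growth characteristics and preincubated 24 h at 37 °C, 5% CO2. Four-fold compound dilutions were tested in duplicate for 72 h. MTT was then added for 1–4 h, the formazan was dissolved in 10% SDS (pH 5.5) overnight, and OD was read at 540 nm. Survival was taken relative to mean control, and TCS50 was derived from dose–response curves.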

[2] = test system: B16; experiment: Tested for cytotoxicity against mouse melanoma B16 cell line; format: functional; summary of the method: as §1
[3] = test system: Caco-2; experiment: Tested for cytotoxicity against human colon cancer Caco-2 cell line; format: functional; summary of the method: as §1
[4] = test system: CCRF-CEM; experiment: Tested for cytotoxicity against human T-lymphoblastic leukemia CEM cell line; format: functional; summary of the method: as §1
[5] = test system: CCRF-CEM; experiment: Cytotoxicity against chemosensitive CEM-T lymphoblastc leukemia cell line.; format: functional, Homo sapiens; summary of the method: as §1
[6] = test system: K562; experiment: Tested for cytotoxicity against human […] leukemia K562-ARA-C cell line; format: functional; summary of the method: as §1
[7] = test system: SW-620; experiment: Tested for cytotoxicity against human colon cancer SW620 cell line; format: functional; summary of the method: as §1
[8] = test system: HT-29; experiment: Tested for cytotoxicity against human colon cancer HT-29 cell line; format: functional; summary of the method: as §1
[9] = test system: CEM-DNR; experiment: Tested for cytotoxicity against human T-lymphoblastic leukemia CEM-DNR bulk cell line; format: functional; summary of the method: as §1
[10] = test system: NIH3T3; experiment: Tested for cytotoxicity against mouse immortalized fibroblast NIH3T3 cell line; format: functional; summary of the method: as §1
[11] = test system: K562; experiment: Tested for cytotoxicity against human […] leukemia K562-CdA cell line; format: functional; summary of the method: as §1
[12] = test system: CEM-VCR 1/F3; experiment: Tested for cytotoxicity against human T-lymphoblastic leukemia CEM-VCR 1/F3 cell line; format: functional; summary of the method: as §1
[13] = test system: BT-549; experiment: Tested for cytotoxicity against human breast cancer BT549 cell line; format: functional; summary of the method: as §1
[14] = test system: LNCaP; experiment: Tested for cytotoxicity against human prostate cancer LNCaP cell line; format: functional; summary of the method: as §1
[15] = test system: A549; experiment: Tested for cytotoxicity against human lung adenocarcinoma A549 cell line; format: functional; summary of the method: as §1
[16] = test system: DU-145; experiment: Tested for cytotoxicity against human prostate cancer DU145 cell line; format: functional; summary of the method: as §1
[17] = test system: U-87 MG; experiment: Tested for cytotoxicity against human glioblastoma U87MG cell line; format: functional, U-87MG ATCC; summary of the method: as §1
[18] = test system: K562; experiment: Tested for cytotoxicity against human […] leukemia K562-GEM cell line; format: functional; summary of the method: as §1
[19] = species: Homo sapiens; experiment: Tested for cytotoxicity against human normal lymphocytes; format: functional; summary of the method: as §1
[20] = test system: OVCAR-3; experiment: Tested for cytotoxicity against human ovarian cancer OVCAR-3 cell line; format: functional; summary of the method: as §1
[21] = test system: K562; experiment: Tested for cytotoxicity against human […] leukemia K562-FLU D-CEM cell line; format: functional
Summary of the method: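 Cytotoxicity by MTT in fludarabine-resistant K562 subline (K562-FLUD), cultured in DMEM/RPMI 1640 with 10% fetal calf serum. Cells seeded at 2500–30 000/well, preincubated 24 h at 37 °C, 5% CO2. Fourfold dilutions in duplicate, 72 h exposure. MTT 1–4 h, formazan dissolved in 10% SDS overnight, OD 540 nm. Survival relative to control; TCS50 taken from dose–response curves.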

[22] = test system: B16; experiment: Tested for cytotoxicity against mouse melanoma B16F cell line; format: functional; summary of the method: as §1
[23] = test system: SK-MEL3; experiment: Tested for cytotoxicity against human melanoma MEL-3 cell line; format: functional; summary of the method: as §1
[24] = test system: MDA-MB-238; experiment: Tested for cytotoxicity against human breast cancer MDA-MB-238 cell line; format: functional; summary of the method: as §1
[25] = test system: MCF7; experiment: Tested for cytotoxicity against human breast cancer MCF-7 cell line; format: functional; summary of the method: as §1
[26] = test system: CEM-DNR; experiment: Tested for cytotoxicity against human T-lymphoblastic leukemia CEM-DNR 1/C2 cell line; format: functional; summary of the method: as §1
[27] = test system: U2OS; experiment: Tested for cytotoxicity against human osteosarcoma U2OS cell line; format: functional; summary of the method: as §1
[28] = test system: HepG2; experiment: Tested for cytotoxicity against human hepatocellular carcinoma HepG2 cell line; format: functional; summary of the method: as §1
[29] = test system: CEM-VCR 1/D/5; experiment: Tested for cytotoxicity against human T-lymphoblastic leukemia CEM-VCR 1/D5 cell line; format: functional; summary of the method: as §1
[30] = test system: CEM-VCR; experiment: Tested for cytotoxicity against human T-lymphoblastic leukemia CEM-VCR bulk cell line; format: functional; summary of the method: as §1
[31] = test system: SAOS-2; experiment: Tested for cytotoxicity against human […] Saos2 cell line; format: functional; summary of the method: as §1

Structure (SMILES): COC(=O)[C@@]12CC[C@]3(C)[C@H](CC[C@@H]4[C@@]5(C)CC[C@H](OC(C)=O)C(C)(C)[C@@H]5CC[C@]43C)C1=C(C(C)C)C(=O)C2=O
- TCS50 [1]: 1.85 µM
- TCS50 [2]: 35.4 µM
- TCS50 [3]: 8.13 µM
- TCS50 [4]: 4.4 µM
- TCS50 [5]: 4.4 µM
- TCS50 [6]: 6.42 µM
- TCS50 [7]: 5.89 µM
- TCS50 [8]: 5.23 µM
- TCS50 [9]: 5.18 µM
- TCS50 [10]: 96.8 µM
- TCS50 [11]: 5.17 µM
- TCS50 [12]: 38.3 µM
- TCS50 [13]: 15.3 µM
- TCS50 [14]: 3.26 µM
- TCS50 [15]: 6.7 µM
- TCS50 [16]: 1.98 µM
- TCS50 [17]: 23.8 µM
- TCS50 [18]: 5.04 µM
- TCS50 [19]: 85.3 µM
- TCS50 [20]: 4.65 µM
- TCS50 [21]: 4.85 µM
- TCS50 [22]: 67.9 µM
- TCS50 [23]: 5.86 µM
- TCS50 [24]: 3.28 µM
- TCS50 [25]: 12.9 µM
- TCS50 [26]: 10.3 µM
- TCS50 [27]: 4.28 µM
- TCS50 [28]: 5.14 µM
- TCS50 [29]: 12.5 µM
- TCS50 [30]: 28.2 µM
- TCS50 [31]: 7.9 µM

Structure (SMILES): C=C(C=O)[C@@H]1CC[C@]2(C(=O)O)CC[C@]3(C)[C@H](CC[C@@H]4[C@@]5(C)CC[C@H](OC(C)=O)C(C)(C)[C@@H]5CC[C@]43C)C12 (stereo partly drawn)
- TCS50 [1]: 15.12 µM
- TCS50 [2]: 9.32 µM
- TCS50 [3]: 7.72 µM
- TCS50 [4]: 4 µM
- TCS50 [5]: 4 µM
- TCS50 [6]: 1.59 µM
- TCS50 [7]: 5.86 µM
- TCS50 [8]: 12.31 µM
- TCS50 [9]: 3.26 µM
- TCS50 [10]: 15.7 µM
- TCS50 [11]: 2.13 µM
- TCS50 [12]: 5.94 µM
- TCS50 [13]: 6.28 µM
- TCS50 [14]: 3.55 µM
- TCS50 [15]: 43.27 µM
- TCS50 [16]: 2.75 µM
- TCS50 [17]: 98.3 µM
- TCS50 [18]: 2.36 µM
- TCS50 [19]: 24.9 µM
- TCS50 [20]: 2.59 µM
- TCS50 [21]: 1.27 µM
- TCS50 [22]: 12.4 µM
- TCS50 [23]: 3.68 µM
- TCS50 [24]: 2.37 µM
- TCS50 [25]: 4.3 µM
- TCS50 [26]: 1.58 µM
- TCS50 [27]: 3.94 µM
- TCS50 [28]: 7.12 µM
- TCS50 [29]: 7.82 µM
- TCS50 [30]: 6.95 µM
- TCS50 [31]: 4.8 µM

Structure (SMILES): CC(=O)OC[C@@]1(C(=O)O)CC[C@]2(C)[C@H](CC[C@@H]3[C@@]4(C)CC[C@H](OC(C)=O)C(C)(C)[C@@H]4CC[C@]32C)C1=O
- TCS50 [1]: 0.19 µM
- TCS50 [2]: 0.43 µM
- TCS50 [3]: 2.97 µM
- TCS50 [4]: 1 µM
- TCS50 [5]: 1 µM
- TCS50 [6]: 0.63 µM
- TCS50 [7]: 1.22 µM
- TCS50 [8]: 3.57 µM
- TCS50 [9]: 1.05 µM
- TCS50 [10]: 7.21 µM
- TCS50 [11]: 0.28 µM
- TCS50 [12]: 3.27 µM
- TCS50 [13]: 2.03 µM
- TCS50 [14]: 1.12 µM
- TCS50 [15]: 2.8 µM
- TCS50 [16]: 0.84 µM
- TCS50 [17]: 1.85 µM
- TCS50 [18]: 0.94 µM
- TCS50 [19]: 12.5 µM
- TCS50 [20]: 0.9 µM
- TCS50 [21]: 0.35 µM
- TCS50 [22]: 4.66 µM
- TCS50 [23]: 1.28 µM
- TCS50 [24]: 1.35 µM
- TCS50 [25]: 2.3 µM
- TCS50 [26]: 0.61 µM
- TCS50 [27]: 1.53 µM
- TCS50 [28]: 1.67 µM
- TCS50 [29]: 2.93 µM
- TCS50 [30]: 2.51 µM
- TCS50 [31]: 1.78 µM

— ChEMBL document CHEMBL1146596, “New lupane derived compounds with pro-apoptotic activity in cancer cells: synthesis and structure-activity relationships” (2003)
